Experiment [1] in a line: inhibitors of TNFa-induced NFkB p65 translocation, primary screen, imaging, HUVEC, MLSMR starter and 10KST1 sets (AID 438;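 active means inhibition above 20% together with a positive visual image hit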;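 further: compound added about 3h40 before a 20 min TNFalpha stimulation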;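 on inhibition: signal is the nuclear over cytoplasmic p65 intensity ratio per well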). The note with it: HUVEC TNFa-induced p65 nuclear translocation; cell count: measured here: nuclei count (cytotoxicity indicator), at 2.08 µM; inhibition: at 2 µM, stronger effect = higher value, 0% TNFa-plus-vehicle, 100% no-TNFa wells.
A short description of experiment [2]: inhibitors of mutant huntingtin aggregation, primary screen, imaging, exon1htt(103Q)mCFP cells, high-content imaging (AID 483;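 active means visual image review flags a hit and inhibition of aggregation exceeds 20%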;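 further: compound exposure lasted 3 days before fixation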;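 on nuclei count: percent of the per-plate median nuclei count of sample wells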). The note with it: exon1htt(103Q)mCFP cell line, aggregate imaging, at 2 µM; inhibition of aggregation: stronger effect = higher value; nuclei count: measured here: cell count, toxicity.
The nature of experiment [3]: inhibitors of E-selectin induction by TNFa, primary screen, imaging, HUVEC, immunofluorescence, MLSMR starter and 10KST1 sets (AID 487;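 active means visually confirmed hit in the image check and inhibition above 20%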;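 on inhibition: signal is fraction of cell area covered by stained E-selectin grains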;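 on nuclei count: 100% = median nuclei count of all wells on the same plate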). The note with it: HUVEC TNFalpha-induced E-selectin immunofluorescence imaging, at 2 µM; inhibition: stronger effect = higher value; nuclei count: measured here: cell number, toxicity.
Experiment [4] deals with Voltage-gated potassium channel subunit beta-2 (Rattus norvegicus) (UniProt P62483). As to the kind of experiment: KvBeta enzyme negative modulators, primary screen, biochemical, NADPH fluorescence (AID 622;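 active means fluorescence slope higher than the sample average by over 3 SD, cut at about -0.22 in these data, passing the limit was not always enough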;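 further: slope of raw intensity against log time taken from 70 to 1610 s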). The note with it: recombinant KvBeta, 4-cyanobenzaldehyde reduction, at 10 µM, stronger effect = higher value.
Sequence of Voltage-gated potassium channel subunit beta-2 (Rattus norvegicus) (P62483 whole entry, looked up): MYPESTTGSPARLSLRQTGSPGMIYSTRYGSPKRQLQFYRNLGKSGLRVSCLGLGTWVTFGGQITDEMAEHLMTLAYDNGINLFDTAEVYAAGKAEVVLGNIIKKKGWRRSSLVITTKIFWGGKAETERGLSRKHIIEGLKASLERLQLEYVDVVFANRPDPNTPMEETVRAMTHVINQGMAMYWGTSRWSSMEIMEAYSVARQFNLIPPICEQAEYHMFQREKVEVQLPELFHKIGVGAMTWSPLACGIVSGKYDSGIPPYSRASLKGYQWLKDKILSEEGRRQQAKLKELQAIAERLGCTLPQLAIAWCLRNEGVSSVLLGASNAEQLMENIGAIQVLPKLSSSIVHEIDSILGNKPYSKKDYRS
Experiment [5] has the same target. As to the kind of experiment: KvBeta positive modulators, primary screen, biochemical, NADPH fluorescence (AID 623;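 active means NADPH fluorescence slope more negative than the mean of all samples by about 3 SD, 99.7% confidence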;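 further: fluorescence intensity change per second fitted from 20 to 320 s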). The note with it: Recombinant KvBeta, NADPH fluorescence decrease slope, 10 min; at 10 µM; stronger effect = lower value.
The target in experiment [6] is Muscarinic acetylcholine receptor M4 (Homo sapiens) (UniProt P08173). As to the kind of experiment: compounds altering M4/GIRK thallium flux, either direction, primary screen, M4 allosteric agonist project, cell-based, HEK293 M4/GIRK, BTC-AM (AID 625;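 active means fluorescence slope after compound addition differing from the mean of all tested samples at 99.7% confidence, mostly higher but some lower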;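 further: thallium influx through GIRK channels coupled to M4 in HEK293 cells with BTC-AM dye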). The note with it: at 10 µM, actives lie on both sides. In short, it runs like this:
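Material – HEK293 cells with M4 receptor and GIRK channels · Buffer or medium – pH 7.3 thallium assay buffer · Doses – one dose, 10 µM final · Timing – cells overnight at 37 °C, BTC-AM loading 1 h, reads 2 min total · Measured by – kinetic fluorescence with BTC-AM dye · Controls – carbachol and DMSO controls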

A short description of experiment [7]: inhibitors of Sendai virus-induced IRF3 signaling, primary screen, TLR/RLR signaling modifier project, cell-based, Sendai virus stimulus, luciferase, 10K MLSCN set (AID 602276).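 Further: firefly luciferase from ISG56 promoter only with Renilla not read in this screen; 0% = Sendai virus plus DMSO and 100% = medium plus DMSO without virus.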 The note with it: HEK293 RL24 IRF3 luciferase reporter, at 10 µM, stronger effect = higher value. A general note: A reporter such as luciferase makes a cellular process visible.
The nature of experiment [8]: inhibitors of poly I:C-induced TLR3 signaling, primary screen, cell-based, poly I:C stimulus, luciferase, 10K MLSCN set (AID 602277;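 active means inhibition of the reporter signal at or above 50%; inactive means inhibition below 50%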). The note with it: HEK293-TLR3 RL24 IRF3 luciferase reporter, at 10 µM, stronger effect = higher value.

Each structure is given as a SMILES string. Active and inactive are the calls of the source.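 How the source made its calls, unless noted: active means inhibition at or above 50% at 10 µM; inactive means inhibition below 50%.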

For orientation: inhibition means the change of the read-out against control, counted positive when it falls.

Sequence of Muscarinic acetylcholine receptor M4 (Homo sapiens) (P08173 whole entry, looked up): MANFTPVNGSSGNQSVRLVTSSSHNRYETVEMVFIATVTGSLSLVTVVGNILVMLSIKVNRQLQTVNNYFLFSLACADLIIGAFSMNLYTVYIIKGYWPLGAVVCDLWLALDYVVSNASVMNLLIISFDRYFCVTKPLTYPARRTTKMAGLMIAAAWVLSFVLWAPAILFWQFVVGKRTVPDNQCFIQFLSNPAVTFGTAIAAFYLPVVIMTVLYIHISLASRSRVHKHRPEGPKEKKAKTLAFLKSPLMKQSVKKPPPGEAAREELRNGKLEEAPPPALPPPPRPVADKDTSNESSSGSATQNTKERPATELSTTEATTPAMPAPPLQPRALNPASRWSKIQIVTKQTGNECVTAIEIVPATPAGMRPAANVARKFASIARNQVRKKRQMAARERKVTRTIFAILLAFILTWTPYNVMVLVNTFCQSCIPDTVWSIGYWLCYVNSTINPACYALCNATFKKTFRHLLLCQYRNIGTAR

With `COC(=O)C1=C(C)N(c2ccc(C(=O)OC)cc2)C(=O)C1`, the cell count in experiment [1] was found to be 734. For the same compound, the inhibition in experiment [1] was 4% (inactive); in experiment [3], 23.7% (inactive); in experiment [7] it was 16.3% (inactive); in experiment [8], 6.55% (inactive). Also, the inhibition of aggregation in experiment [2] is -26.4% (inactive). Further, the nuclei count stood at 87.2% in experiment [2] and 105% in experiment [3]. Also, the fluorescence slope was -0.567 (inactive) in experiment [4] and 0.00678 (inactive) in experiment [6]. The NADPH fluorescence slope in experiment [5] was -4e-05 (inactive).

In the case of `O=C(Nc1ccc2oc(-c3ccncc3)nc2c1)c1cccs1`, in experiment [1], the cell count was found to be 159. The inhibition in experiment [1] is 108% (active); in experiment [3] it was 14.7% (inactive); in experiment [7], -55.9% (inactive); in experiment [8], -120% (inactive). For the same compound, in experiment [2], the inhibition of aggregation is -8.6% (inactive). The results for the nuclei count in experiment [2] and in experiment [3] were 103% and 113%, respectively. The fluorescence slope is -0.346 (inactive) in experiment [4] and 0.00345 (inactive) in experiment [6]. In addition, the NADPH fluorescence slope in experiment [5] is -0.000115 (inactive).

Consider `COc1ccc2c(-c3cccnc3)cc(=O)[nH]c2c1`, for which, in experiment [1], the cell count is 363. Also, the inhibition in experiment [1] is 4.3% (inactive); in experiment [3] it was 36.3% (inactive); in experiment [7] it was 13.4% (inactive); in experiment [8] it was 26.1% (inactive). The inhibition of aggregation in experiment [2] is -5.5% (inactive). The figures for the nuclei count in experiment [2] and in experiment [3] were 84.5% and 79.4%, respectively. The results for the fluorescence slope in experiment [4] and in experiment [6] were -0.39 (inactive) and 0.00553 (inactive), respectively. For the same compound, in experiment [5], the NADPH fluorescence slope was -9.1e-05 (inactive).

For `Cn1c(SCc2ccc3c(c2)OCO3)nnc1-c1ccccc1`, the cell count in experiment [1] stood at 344. The inhibition in experiment [1] was 9.8% (inactive); in experiment [3] it was -72.5% (inactive); in experiment [7] it was -9.99% (inactive); in experiment [8] it was -38.3% (inactive). Besides, in experiment [2], the inhibition of aggregation is 15.3% (inactive). Further, the nuclei count came out at 93.9% in experiment [2] and 126% in experiment [3]. Also, the fluorescence slope is -0.526 (inactive) in experiment [4] and 0.00602 (inactive) in experiment [6]. Also, in experiment [5], the NADPH fluorescence slope was 4.8e-05 (inactive).

As to `CCOC(=O)C1CCCN(C(=O)c2cc(=O)c3ccccc3o2)C1` (centres undefined), the cell count in experiment [1] was 376. The inhibition in experiment [1] was -18.9% (inactive); in experiment [3], -38.4% (inactive); in experiment [7], 14.5% (inactive); in experiment [8] it was 19.9% (inactive). For the same compound, the inhibition of aggregation in experiment [2] is -28.1% (inactive). The nuclei count amounted to 114% in experiment [2] and 98.7% in experiment [3]. In addition, the fluorescence slope was -0.426 (inactive) in experiment [4] and 0.00575 (inactive) in experiment [6]. In addition, the NADPH fluorescence slope in experiment [5] was 2.6e-05 (inactive).

Consider `Cc1cccn2c(=O)c3cc(C#N)c(=NC(=O)c4cccnc4)n(CC4CCCO4)c3nc12` (centres undefined), for which the cell count in experiment [1] was 852. Also, the inhibition was -2.8% (inactive) in experiment [1], -74.7% (inactive) in experiment [3], -14.2% (inactive) in experiment [7] and -0.613% (inactive) in experiment [8]. Also, in experiment [2], the inhibition of aggregation was -7.5% (inactive). In addition, the nuclei count in experiment [2] came out at 105%; in experiment [3], 107%. The fluorescence slope in experiment [4] was -0.0377 (active); in experiment [6] it was 0.0039 (inactive). In experiment [5], the NADPH fluorescence slope is -8.2e-07 (inactive).

For `CCCC(=O)Nc1ccc(NC(=O)C2CC2)cn1`, in experiment [1], the cell count came to 471. For the same compound, the inhibition was -17.9% (inactive) in experiment [1], -79.6% (inactive) in experiment [3], 14.1% (inactive) in experiment [7] and -13.6% (inactive) in experiment [8]. Moreover, in experiment [2], the inhibition of aggregation is -28.9% (inactive). Besides, the nuclei count in experiment [2] is 99.8%; in experiment [3], 112%. Also, the fluorescence slope is -0.527 (inactive) in experiment [4] and 0.00449 (inactive) in experiment [6]. Moreover, in experiment [5], the NADPH fluorescence slope was 1.9e-05 (inactive).

As to `CCOC(=O)C1C(=O)NC(SCC(=O)Nc2nccs2)=C(C#N)C1c1ccccc1OCC` (centres undefined), the cell count in experiment [1] is 605. The inhibition is -27.7% (inactive) in experiment [1], 20.7% (inactive) in experiment [3], 19.6% (inactive) in experiment [7] and 20.1% (inactive) in experiment [8]. The inhibition of aggregation in experiment [2] is -20.6% (inactive). Moreover, the nuclei count came out at 120% in experiment [2] and 104% in experiment [3]. For the same compound, the fluorescence slope in experiment [4] was -0.454 (inactive); in experiment [6], 0.00515 (inactive). The NADPH fluorescence slope in experiment [5] was -3.1e-05 (inactive).

Take `CCOc1cc(C)c(C(C)C)cc1S(=O)(=O)N1CCN(C)CC1`: the cell count in experiment [1] stood at 775. Besides, the inhibition in experiment [1] is -2.4% (inactive); in experiment [3] it was -3% (inactive); in experiment [7], -9.48% (inactive); in experiment [8], -5.37% (inactive). Further, the inhibition of aggregation in experiment [2] was 19% (inactive). In addition, the nuclei count in experiment [2] stood at 93.4%; in experiment [3], 112%. Further, the fluorescence slope was -0.475 (inactive) in experiment [4] and 0.00438 (inactive) in experiment [6]. Moreover, the NADPH fluorescence slope in experiment [5] was 1.9e-05 (inactive).

Take `CCC(=O)N1CCc2cc(S(=O)(=O)CCC(=O)Nc3ccc(C)c(F)c3)ccc21`: in experiment [1], the cell count was 565. The inhibition was 2.7% (inactive) in experiment [1], -119% (inactive) in experiment [3], 8.99% (inactive) in experiment [7] and 14.5% (inactive) in experiment [8]. Besides, the inhibition of aggregation in experiment [2] is -3% (inactive). Besides, the nuclei count in experiment [2] came to 111%; in experiment [3] it was 136%. Besides, the fluorescence slope was -0.504 (inactive) in experiment [4] and 0.00659 (inactive) in experiment [6]. Also, the NADPH fluorescence slope in experiment [5] is 0.000146 (inactive).

`COCC(=O)N(Cc1ccc(OC)cc1)Cc1nc2ccccc2c(=O)[nH]1`: in experiment [1], the cell count stood at 351. Further, the inhibition is 6.5% (inactive) in experiment [1], -57.4% (inactive) in experiment [3], 17.3% (inactive) in experiment [7] and 26.3% (inactive) in experiment [8]. For the same compound, in experiment [2], the inhibition of aggregation was -0.1% (inactive). The nuclei count in experiment [2] turned out to be 91.9%; in experiment [3] it was 117%. Besides, the values for the fluorescence slope in experiment [4] and in experiment [6] were -0.572 (inactive) and 0.00687 (inactive), respectively. Besides, the NADPH fluorescence slope in experiment [5] is -4.4e-05 (inactive).

As to `Oc1c(Cl)cc(Cl)c2c1NCCC2`, the cell count in experiment [1] was 313. For the same compound, the inhibition in experiment [1] was 0.4% (inactive); in experiment [3], -47.5% (inactive); in experiment [7], 11.2% (inactive); in experiment [8] it was 31.8% (inactive). The inhibition of aggregation in experiment [2] is -13.1% (inactive). In addition, the nuclei count in experiment [2] was 100%; in experiment [3] it was 91.9%. Also, the fluorescence slope in experiment [4] was -0.466 (inactive); in experiment [6], 0.00523 (inactive). For the same compound, the NADPH fluorescence slope in experiment [5] is -3e-05 (inactive).

Turning to `Cc1nc(Nc2nc(=O)c3ccccc3n2C)nc2c(C)cccc12`, the cell count in experiment [1] was found to be 594. Besides, the inhibition is 5.2% (inactive) in experiment [1], -112% (inactive) in experiment [3], 14.6% (inactive) in experiment [7] and 22.9% (inactive) in experiment [8]. Moreover, in experiment [2], the inhibition of aggregation was -282% (inactive). The nuclei count in experiment [2] was 73.9%; in experiment [3] it was 156%. The values for the fluorescence slope in experiment [4] and in experiment [6] were -0.348 (inactive) and 0.00486 (inactive), respectively. For the same compound, the NADPH fluorescence slope in experiment [5] is -5e-06 (inactive).

Take `Cc1nc(/N=C\N(C)C)sc1C(=O)Nc1ccccc1`: in experiment [1], the cell count is 602. In addition, the inhibition in experiment [1] is 1.5% (inactive); in experiment [3], -27.8% (inactive); in experiment [7], -2.68% (inactive); in experiment [8], -18.9% (inactive). Further, the inhibition of aggregation in experiment [2] is -11.8% (inactive). The nuclei count is 113% in experiment [2] and 97.5% in experiment [3]. Further, the fluorescence slope in experiment [4] was -0.306 (inactive); in experiment [6], 0.00595 (inactive). Further, the NADPH fluorescence slope in experiment [5] was -2e-05 (inactive).

These data come from PubChem BioAssay.
